From ChEMBL document CHEMBL1144485, “The synthesis and the in vitro cytotoxicity studies of bisnaphthalimidopropyl polyamine derivatives against colon cancer cells and parasite Leishmania infantum” (Bioorg Med Chem, 2007)

What was measured:
Caco-2 [1] = experiment: Cytotoxicity activity against Caco-2 cells after 24 by MTT assay; type: cell-based; details: Homo sapiens
Outline: (§1)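 Caco-2 cells in Earle's MEM with 10% FCS, glutamine, non-essential amino acids, penicillin/streptomycin; seeded at 2 × 10^4 cells cm−2, 24 h before drug. Compounds (stock in 20% DMSO, diluted in medium) at 0.01–40 µM for 24 or 48 h, 37 °C. MTT 1 mg/ml in serum-free medium 4 h, DMSO solubilisation, A560. IC50 = 50% absorbance reduction vs control from fitted log line; six replicates, mean ± SD.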

Caco-2 [2] = experiment: Cytotoxicity activity against Caco-2 cells after 48 by MTT assay; type: cell-based; details: Homo sapiens; outline: as §1
Leishmania infantum = experiment: Cytotoxicity activity against Leishmania infantum after 72 hrs by MTT assay; type: functional, organism-based
Outline: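 L. infantum promastigotes (clone MHOM/MA671TMA-P263), log phase (2-day culture), grown at 27 °C in RPMI with 10% heat-inactivated FBS, 2 mM glutamine, 20 mM Hepes, penicillin/streptomycin. 10^6/ml exposed to serial drug concentrations (0.30–100 µM) for 3 days, 27 °C. MTT 0.25 mg/ml final, 4 h, 27 °C; SDS/DMF pH 4.8 lysis 1 h at 37 °C, A550. Growth IC50 by linear regression; at least five assays, ± SD.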

Row | SMILES | IC50 (Caco-2 [1]) | IC50 (Caco-2 [2]) | IC50 (Leishmania infantum)
1 | O=C1c2cccc3cccc(c23)C(=O)N1CCCNCCCCCCCCCCNCCCN1C(=O)c2cccc3cccc(c23)C1=O [BNIPDADEC] | 770 nM | 360 nM | 
2 | O=C1c2cccc3cccc(c23)C(=O)N1CCCNCCNCCNCCCN1C(=O)c2cccc3cccc(c23)C1=O [BNIPDETA] | 21700 nM | 22300 nM | 740 nM
3 | O=C1c2cccc3cccc(c23)C(=O)N1CCCNCCCCCCCCCNCCCN1C(=O)c2cccc3cccc(c23)C1=O [BNIPDANON] | 3600 nM | 670 nM | 780 nM
4 | O=C1c2cccc3cccc(c23)C(=O)N1CCCNCCCCCCCCNCCCN1C(=O)c2cccc3cccc(c23)C1=O [BNIPDAOCT] | 6200 nM | 3200 nM | 780 nM
5 | O=C1c2cccc3cccc(c23)C(=O)N1CCCNCCCNCCCNCCCN1C(=O)c2cccc3cccc(c23)C1=O [BNIPDPTA] | 5140 nM | 1540 nM | 1540 nM
6 | O=C1c2cccc3cccc(c23)C(=O)N1CCCNCCCCNCCCNCCCN1C(=O)c2cccc3cccc(c23)C1=O [BNIPSPD] | 470 nM | 150 nM | 470 nM
